Most compounds without a hit are left out; they make up all but 3.5% or so of the library.
RGS4 inh – human RGS4 inhibition. P49798. HEK293 M3R/RGS4 inducible, Fluo-4 calcium flux; active compounds read high; triggered by carbachol at its EC20. B-score at 10 µM. 0.45% of 310,000 active;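 active = B-score, a plate-corrected calcium signal, over three deviations above library mean, with baseline fluorescence within five deviations of library mean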;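 also: RGS4 expression induced by doxycycline in cells with stable M3 receptor; B-score is computed from the integrated fluorescence ratio over baseline after carbachol; higher B-score means a larger calcium signal and so more RGS4 inhibition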
Target sequence (P49798 whole entry, looked up): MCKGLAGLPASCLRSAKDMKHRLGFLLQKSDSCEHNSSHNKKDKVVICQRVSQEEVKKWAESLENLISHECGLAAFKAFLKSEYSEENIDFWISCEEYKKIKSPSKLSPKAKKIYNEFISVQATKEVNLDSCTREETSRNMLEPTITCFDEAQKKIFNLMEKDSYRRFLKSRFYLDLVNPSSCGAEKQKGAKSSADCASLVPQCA
MrgX1 ag – activates human MrgX1 receptor signaling; MrgX1-HEK293 cells, Fluo-4 calcium fluorescence, agonist mode; active compounds read high; B-score at 10 µM; 0.44% of 310,000 active; Q96LB2; AID 588627;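 active = calcium response B-score plate-corrected fluorescence ratio at least 3 library SD, with starting fluorescence B-score inside 5 SD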
Target sequence (Q96LB2 whole entry, looked up): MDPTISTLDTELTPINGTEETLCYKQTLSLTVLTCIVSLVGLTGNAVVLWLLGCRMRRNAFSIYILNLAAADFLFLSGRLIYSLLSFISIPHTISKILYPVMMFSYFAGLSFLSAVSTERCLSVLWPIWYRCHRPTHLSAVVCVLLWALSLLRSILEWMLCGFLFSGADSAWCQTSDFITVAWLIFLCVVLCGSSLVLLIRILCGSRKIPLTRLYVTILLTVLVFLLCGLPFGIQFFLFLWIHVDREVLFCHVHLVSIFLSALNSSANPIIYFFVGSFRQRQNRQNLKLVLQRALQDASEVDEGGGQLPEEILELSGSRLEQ
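Material – MrgX1-expressing HEK293 cells · Input – 15,000 cells seeded per well · Dosing – compound as first of three additions · Times – overnight seeding, then 1 h dark dye loading · Measured by – kinetic Fluo-4 NW fluorescence of intracellular calcium · Read-out – B-scored fluorescence response ratio · Benchmarks – positive and negative control wells on each plate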
MrgX1 antag – antagonists of human MrgX1 receptor; Q96LB2; MRGX1-HEK293 calcium flux, Fluo-4, BAM8-22 antagonism; active compounds read low; B-score at 10 µM; 1.3% of 310,000 active;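 active = calcium-response B-score plate-corrected more than 3 library SD below zero, starting fluorescence within 5 deviations, no agonist response on first addition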;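 also: peak minus trough fluorescence over baseline after final BAM8-22 challenge near maximal dose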
RGS4 pot – RGS4 potentiation or activation; 0.92% of 310,000 active; B-score at 10 µM; HEK293 M3R/inducible RGS4, carbachol calcium flux Fluo4; active compounds read low; AID 463111;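 active = B-score of the integrated calcium signal more than 4 SD below the library mean, with starting fluorescence not abnormally high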;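 also: negative B-score means reduced calcium response which marks RGS4 activation or potentiation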
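Test system: HEK293 cells with stable M3R and inducible RGS4; also added: carbachol at ECmax as muscarinic agonist stimulus; schedule: dye loading 30 min 37 °C, buffer rest 30 min RT; technique: kinetic calcium fluorescence imaging with Fluo4-AM dye, 2 µM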
MrgX1 PAM – allosterically activates human MrgX1 receptor signaling; 0.63% of 310,000 active; MrgX1-HEK293, Fluo-4 calcium flux, FDSS; active compounds read high; B-score at 10 µM;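 active = plate-corrected calcium response at least 3 library SD above typical, normal starting fluorescence, not activating the receptor alone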;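 also: compound read alongside a low EC10 to EC30 dose of BAM8-22 agonist; peak minus trough fluorescence over baseline measured at the second addition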
The depositor's hits bear a star; i = inactive; x = no result shown.

SMILES	RGS4 inh	MrgX1 ag	MrgX1 antag	RGS4 pot	MrgX1 PAM
COc1ccc(-c2ccc(=O)n(CC(=O)NCC3COCCO3)n2)cc1 (stereo unspecified)	i	i	i	i	i
CC(=O)CSc1ccc(-c2nc3cc(C)c(C)cc3[nH]2)cn1	i	i	i	i	i
CC(=O)N1[C@H](C)C=C[C@]1(Cc1ccccc1)C(=O)O	i	i	i	i	i
CCN1C(=O)c2ccc(C(=O)NCc3ccco3)cc2C1=O	i	i	i	i	i
COc1ccccc1N(CC(=O)NCCSCc1ccc(C)cc1)S(=O)(=O)c1ccccc1	i	i	i	-10.1*	i
Cc1cc(C)c(S(=O)(=O)NCC(c2ccco2)N2CCc3ccccc3C2)c(C)c1 (stereo unspecified)	i	i	i	i	i
CC(=O)c1cc(CN2CCN(Cc3ccccc3)C(CCO)C2)cs1 (stereo unspecified)	i	i	i	i	i
COC(=O)C1CCN(CC(=O)Nc2cc(Cl)ccc2OC)CC1	i	i	i	i	20.9*
Cc1cc(Cl)c(S(=O)(=O)N/N=C/c2ccc3c(c2)OCO3)c(Cl)c1	i	i	i	-8.21*	i
O=C(O)CC1(c2ccc(F)cc2)C2CC3CC(C2)CC1C3 (stereo unspecified)	i	i	-6.69*	i	i
CCc1nc(Nc2ccc3c(c2)OCCO3)c2oc3ccccc3c2n1	i	i	i	-7.3*	i
COc1ccccc1N(CC(=O)Nc1c(C)n(C)n(-c2ccccc2)c1=O)S(=O)(=O)c1ccc(C)cc1	i	i	-5.48*	i	i
COc1ccccc1S(=O)(=O)CC(O)COc1ccc(C#N)cc1 (stereo unspecified)	i	i	i	i	i
COc1ccc(/C=C/C(=O)OCC(=O)Nc2ccc(Cl)c(S(=O)(=O)N(C)C)c2)cc1OC	i	i	i	-9.44*	i
O=S(Cc1cc(Sc2ccccc2)nc(-c2ccccc2)n1)c1ccccc1 (stereo unspecified)	i	i	i	i	10*
C/C(=C\C(=O)c1ccc(Br)cc1)Nc1ccc(Cl)cc1	i	i	i	-7.16*	i
O=[N+]([O-])c1cc([N+](=O)[O-])c(Oc2ccc(F)cc2)cc1NN1CCCCC1	i	i	i	i	i
CC(/C=C1\SC(=S)N(c2ccc(C(=O)O)cc2)C1=O)=C\c1ccccc1	i	i	-9.62*	-8.44*	i
CN(C)C(=O)C1C2NC(=S)N(c3cccc(Cl)c3)C1(C)Oc1ccc(Cl)cc12 (stereo unspecified)	i	i	i	i	i
CNC(=O)c1c(NC(=O)CCS(=O)(=O)c2ccc(F)cc2)sc(C)c1C	i	i	i	i	i
Cn1c(=O)c2c(ncn2CC(=O)N/N=C/C=C/c2ccco2)n(C)c1=O	i	i	i	i	18.1*
COc1ccc(CN2C(=O)c3ccccc3C(/C=N/OCc3ccc(Cl)cc3)C2=O)cc1 (stereo unspecified)	i	37.7*	i	i	i
CCN1C(=O)/C(=C\N(C)C)S/C1=N\S(=O)(=O)c1ccccc1	i	i	i	i	10.4*
O=S1(=O)N=C(N2CCc3ccccc3C2)c2ccccc21	i	i	i	-7.41*	i
C=CCN(CC=C)C(=O)Nc1cc(OC)ccc1OC	i	i	i	i	i
SMILES	RGS4 inh	MrgX1 ag	MrgX1 antag	RGS4 pot	MrgX1 PAM
Cc1ccc(C(=O)NNc2cc(=O)n(C)c(=O)n2C)cc1C	i	i	-5.13*	i	i
NC(N)=NC(=O)c1nc(Cl)c(N)nc1N	i	i	i	i	i
Cc1ccc(-n2c(C)cc(C(=O)CSc3nnnn3C)c2C)cc1	i	i	i	i	i
Cc1sc(NC(=O)CSC2=NCCS2)nc1-c1ccccc1	i	i	i	i	i
COc1ccc(Br)cc1S(=O)(=O)NCc1ccccc1	i	i	-4.93*	i	i
Cc1cc(C)cc(-n2c(C)cc(/C=N/NC(=O)CSc3ncccn3)c2C)c1	i	i	i	-8.35*	i
CCOC(=O)c1c(NC(=O)CN2C(=O)CN(C)C2=O)sc(C)c1C	i	i	i	i	i
COc1ccc2nc(SCC(=O)C(C)(C)C)[nH]c2c1	i	i	i	i	i
Cc1ccc(CNC(=O)c2ccc(S(=O)(=O)N(C)C)cc2)n1C	i	i	i	i	i
O=C1/C(=C\c2ccccn2)SC(=S)N1Nc1ncc(C(F)(F)F)cc1Cl	i	i	i	i	i
Cc1ccc2c(c1)C1CN(C)CCC1N2C(=O)COc1ccccc1F (stereo unspecified)	i	i	i	i	i
CCN(CC)CCNC(=O)c1c(C)n(-c2ccccc2)c2cc(Br)c(OC)cc12	i	i	-7.26*	i	i
Cc1c(NC(=O)C(=O)/C=C(\O)c2ccc(Br)cc2)c(=O)n(-c2ccccc2)n1C	i	i	i	i	i
COc1ccc(/C=C/C(=O)Oc2cccc(/C=N/NC(=O)c3cccc(F)c3)c2)cc1	i	i	i	i	i
COc1ccc(Cl)cc1N(CC(=O)Nc1ccccc1C(=O)N1CCOCC1)S(C)(=O)=O	i	i	i	i	i
Cc1cc(C)cc(-n2c(C)cc(/C=N/NC(=O)c3cccc([N+](=O)[O-])c3C)c2C)c1	i	i	i	-7.35*	i
CCc1cc(-c2[nH]ncc2-c2ccc3c(c2)OCO3)c(O)cc1O	i	i	i	i	i
COc1ccc(C2C=C(C)Nc3ncnn32)cc1 (stereo unspecified)	i	i	i	i	i
CSc1cccc(NC(=O)CCCNC(=O)c2ccc(Cl)cc2)c1	i	i	i	i	i
CC(C)CSc1oc(-c2ccco2)nc1S(=O)(=O)c1ccccc1	i	i	i	i	i
CCN(CC)CC(=O)N1c2ccccc2Sc2ccc(Cl)cc21	i	i	i	-9.75*	i

Screens deposited in PubChem by Johns Hopkins Ion Channel Center.
